From ChEMBL document CHEMBL1155469, “Peptide nucleic acids conjugated to short basic peptides show improved pharmacokinetics and antisense activity in adipose tissue” (J Med Chem, 2010)
Calls of active or inactive are those of the source. The rule behind the calls is not given here.

Columns and labels:
Mus musculus [1] = experiment: Toxicity in Balb/C mouse assessed as change in body weight at 10 to 40 mg/kg, ip administered thrice a week for 2 weeks measured 48 hrs after last dose; assay type: organism-based; design: dose 10-40 mg/kg, route intraperitoneal; details: in vivo
Outline: (§1)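 Male Balb/c mice, 6–8 wk, n=4/group, received compound i.p. in PBS (10 ul/g) 3x/wk for 2 wk. Body weight was monitored throughout. At 48 h after the last dose, mice were anesthetized with isoflurane and bled by cardiac puncture. Serum AST, ALT, BUN, bilirubin, glucose and triglycerides were compared with the saline group. ALT rise below 2x normal was counted as absent.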

Mus musculus [2] = experiment: Toxicity in Balb/C mouse assessed as change in serum AST levels at 10 to 40 mg/kg, ip administered thrice a week for 2 weeks measured 48 hrs after last dose; assay type: organism-based; design: dose 10-40 mg/kg, route intraperitoneal; details: in vivo; outline: as §1
Mus musculus [3] = experiment: Toxicity in Balb/C mouse assessed as change in serum ALT levels at 10 to 40 mg/kg, ip administered thrice a week for 2 weeks measured 48 hrs after last dose; assay type: organism-based; design: dose 10-40 mg/kg, route intraperitoneal; details: in vivo; outline: as §1
Mus musculus [4] = experiment: Toxicity in Balb/C mouse assessed as change in blood urea nitrogen levels at 10 to 40 mg/kg, ip administered thrice a week for 2 weeks measured 48 hrs after last dose; assay type: organism-based; design: dose 10-40 mg/kg, route intraperitoneal; details: in vivo; outline: as §1
Mus musculus [5] = experiment: Toxicity in Balb/C mouse assessed as change in serum bilirubin levels at 10 to 40 mg/kg, ip administered thrice a week for 2 weeks measured 48 hrs after last dose; assay type: organism-based; design: dose 10-40 mg/kg, route intraperitoneal; details: in vivo; outline: as §1
Mus musculus [6] = experiment: Toxicity in Balb/C mouse assessed as change in serum glucose levels at 10 to 40 mg/kg, ip administered thrice a week for 2 weeks measured 48 hrs after last dose; assay type: organism-based; design: dose 10-40 mg/kg, route intraperitoneal; details: in vivo; outline: as §1
Mus musculus [7] = experiment: Toxicity in Balb/C mouse assessed as change in serum triglyceride levels at 10 to 40 mg/kg, ip administered thrice a week for 2 weeks measured 48 hrs after last dose; assay type: organism-based; design: dose 10-40 mg/kg, route intraperitoneal; details: in vivo; outline: as §1
Mus musculus [8] = experiment: Inhibition of PTEN expression in Balb/C mouse liver at 10 to 40 mg/kg, ip administered thrice a week for 2 weeks measured 48 hrs after last dose by Western blot analysis; assay type: functional, organism-based
Outline: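 Male Balb/c mice, 6–8 wk, n=4/group, dosed i.p. in PBS 3x/wk for 2 wk and killed 48 h after the last dose. Tissue was homogenized in RIPA buffer with protease inhibitors, and protein was measured by Lowry assay. Lysates were run on 10% PAGE and blotted to PVDF. Blots were probed with rabbit anti-PTEN (1:1000) and HRP anti-rabbit (1:2500), with ECL detection.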

Mus musculus [9] = experiment: Inhibition of PTEN expression in Balb/C mouse white adipose tissue assessed as reduction of full length transcript at 10 to 40 mg/kg, ip administered thrice a week for 2 weeks measured 48 hrs after last dose […]; assay type: functional, organism-based
[10] = Drug level in Balb/C mouse liver at 40 mg/kg, ip administered thrice a week for 2 weeks measured 48 hrs after last dose; assay type: ADME, organism-based; design: dose 40 mg/kg, route intraperitoneal; details: read-out: Drug uptake
Outline: (§2)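 Male Balb/c mice, 6–8 wk, n=4/group, dosed i.p. in PBS 3x/wk for 2 wk at 40 mg/kg and killed 48 h after the last dose. Liver, kidney and adipose tissue were homogenized in SDS extraction buffer and diluted to 0.2 mg tissue/mL. They were hybridized with a digoxigenin/biotin cutting probe, captured on NeutrAvidin, and digested with nuclease S1. Anti-digoxigenin-AP fluorescence was read and quantified against a 0.1–100 nM standard ladder, in quadruplicate.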

[11] = Drug level in Balb/C mouse kidney at 40 mg/kg, ip administered thrice a week for 2 weeks measured 48 hrs after last dose; assay type: ADME, organism-based; design: dose 40 mg/kg, route intraperitoneal; details: read-out: Drug uptake; outline: as §2
[12] = Drug level in Balb/C mouse adipose tissue at 40 mg/kg, ip administered thrice a week for 2 weeks measured 48 hrs after last dose; assay type: ADME, organism-based; design: dose 40 mg/kg, route intraperitoneal; details: read-out: Drug uptake; outline: as §2
Mus musculus [13] = experiment: Inhibition of PTEN expression in Balb/C mouse kidney at 10 to 40 mg/kg, ip administered thrice a week for 2 weeks measured 48 hrs after last dose

For `Cc1cn(CC(=O)N(CCNC(=O)CN(CCNC(=O)[C@H](CCCCN)N(CCNC(=O)[C@H](CCCCN)NC(=O)[C@@H](N)CCCCN)C(=O)Cn2cc(C)c(=O)[nH]c2=O)C(=O)Cn2ccc(N)nc2=O)CC(=O)NCCN(CC(=O)NCCN(CC(=O)NCCN(CC(=O)NCCN(CC(=O)NCCN(CC(=O)NCCN(CC(=O)NCCN(CC(=O)NCCN(CC(=O)NCCN(CC(=O)NCCN(CC(=O)NCCN(CC(=O)NCCN(CC(=O)NCCN(CC(=O)N[C@@H](CCCCN)C(N)=O)C(=O)Cn2cnc3c(N)ncnc32)C(=O)Cn2ccc(N)nc2=O)C(=O)Cn2cnc3c(N)ncnc32)C(=O)Cn2cc(C)c(=O)[nH]c2=O)C(=O)Cn2ccc(N)nc2=O)C(=O)Cn2cc(C)c(=O)[nH]c2=O)C(=O)Cn2cnc3c(N)ncnc32)C(=O)Cn2ccc(N)nc2=O)C(=O)Cn2cnc3c(N)ncnc32)C(=O)Cn2ccc(N)nc2=O)C(=O)Cn2cnc3c(=O)[nH]c(N)nc32)C(=O)Cn2cnc3c(N)ncnc32)C(=O)Cn2ccc(N)nc2=O)c(=O)[nH]c1=O`, the Activity (Mus musculus [1]) was “Non-toxic”, the Activity (Mus musculus [2]) was “Non-toxic” and the Activity (Mus musculus [3]) was “Non-toxic”. The Activity (Mus musculus [4]) was “Non-toxic”, the Activity (Mus musculus [5]) was “Non-toxic” and the Activity (Mus musculus [6]) was “Non-toxic”. The Activity (Mus musculus [7]) was “Non-toxic”, the inhibition (Mus musculus [8]) was “inactive” and the Activity (Mus musculus [9]) was “inactive”. For the same molecule, the concentration at 48 h [10] was 28 µM, the concentration at 48 h [11] was 355 µM and the concentration at 48 h [12] was 4 µM. The inhibition (Mus musculus [13]) was “inactive”.
